Common to all, as to format: functional, organism-based
Test [1] deals with Human immunodeficiency virus 1. The test can be described thus: Antiviral activity against HIV 1 NL4.3 assessed as inhibition of virus-induced cytopathic effect by MTT assay. The following applies: Human immunodeficiency virus 1, NL4.3. The gist of the method: (§1)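 MT-4 cells (RPMI 1640, 10% heat-inactivated FCS, 2 mM L-glutamine, 37°C, 5% CO2) infected with 100 to 300 CCID50 of virus, titrated on MT-4 cells. Fivefold serial drug dilutions were present during infection. Protection from viral CPE was read by MTT reduction to formazan, measured spectrophotometrically. IC50 is the concentration giving 50% protection.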

The test system of test [2] is Human immunodeficiency virus 1. Put plainly: Antiviral activity against HIV 1 RIN harboring integrase gene infected in MT-4 cells assessed as inhibition of virus-induced cytopathic effect by MTT assay. The following applies: Human immunodeficiency virus 1, RIN, MT4. The gist of the method:
as §1

The subject of test [3] is Human immunodeficiency virus 1. Put plainly: Antiviral activity against HIV 1 RIN harboring integrase gene infected in MT-4 cells assessed as inhibition of virus-induced cytopathic effect by MTT assay after 20 passages selected in presence of compound. The following applies: Human immunodeficiency virus 1, RIN, MT4.
Test [4] has as its system Human immunodeficiency virus 1. The test can be described thus: Antiviral activity against HIV 1 NL4.3 integrase E92Q mutant infected in human MT-4 cells assessed as inhibition of virus-induced cytopathic effect by MTT assay. The note with it: Human immunodeficiency virus 1, NL4.3, MT4. The gist of the method: as §1
On the technique in general: Protection from cytopathic effect is a common read-out in antiviral testing.

Test [5] has as its system Human immunodeficiency virus 1. Put plainly: Antiviral activity against HIV 1 NL4.3 integrase S230N mutant infected in human MT-4 cells assessed as inhibition of virus-induced cytopathic effect by MTT assay. The note with it: Human immunodeficiency virus 1, NL4.3, MT4. The gist of the method:
as §1

The test system of test [6] is Human immunodeficiency virus 1. Put plainly: Antiviral activity against HIV 1 NL4.3 harboring integrase L74M mutant infected in human MT-4 cells assessed as inhibition of virus-induced cytopathic effect by MTT assay. The note with it: Human immunodeficiency virus 1, NL4.3, MT4. The gist of the method: as §1
Test [7] deals with Human immunodeficiency virus 1. Put plainly: Antiviral activity against HIV 1 RIN HIV 1 RIN harboring integrase gene infected in MT-4 cells assessed as inhibition of virus-induced cytopathic effect by MTT assay after 60 passages selected in presence of compound. The following applies: Human immunodeficiency virus 1, RIN, MT4. The gist of the method:
as §1

The test system of test [8] is Human immunodeficiency virus 1. Put plainly: Antiviral activity against HIV 1 RIN HIV 1 RIN harboring integrase gene infected in MT-4 cells assessed as inhibition of virus-induced cytopathic effect by MTT assay after 40 passages selected in presence of compound. The note with it: Human immunodeficiency virus 1, RIN, MT4. The gist of the method:
as §1

Test [9] relates to Human immunodeficiency virus 1. Put plainly: Antiviral activity against HIV 1 3B harboring integrase E92Q, S230N and L34M triple mutant infected in MT-4 cells assessed as inhibition of virus-induced cytopathic effect by MTT assay selected after 60 passages in presence of compound. The following applies: Human immunodeficiency virus 1, 3B, MT4. The essentials:
as §1

In test [10] the test system is Human immunodeficiency virus 1. The test can be described thus: Antiviral activity against HIV 1 3B harboring integrase L34M mutant infected in MT-4 cells assessed as inhibition of virus-induced cytopathic effect by MTT assay selected after 40 passages in presence of compound. The following applies: Human immunodeficiency virus 1, 3B, MT4. The gist of the method: as §1

Test [11] deals with Human immunodeficiency virus 1. The test can be described thus: Antiviral activity against HIV 1 3B harboring integrase E92Q S230N double mutant infected in MT-4 cells assessed as inhibition of virus-induced cytopathic effect by MTT assay selected after 20 passages in presence of compound. The note with it: Human immunodeficiency virus 1, 3B, MT4. The essentials:
as §1

The subject of test [12] is Human immunodeficiency virus 1. Put plainly: Antiviral activity against HIV 1 3B infected in MT-4 cells assessed as inhibition of virus-induced cytopathic effect by MTT assay. The note with it: Human immunodeficiency virus 1, 3B, MT4. The essentials:
as §1

The subject of test [13] is Human immunodeficiency virus 1. The test can be described thus: Antiviral activity against HIV 1 3B infected in MT-4 cells assessed as inhibition of virus-induced cytopathic effect by MTT assay selected after 50 passages in presence of compound. The note with it: Human immunodeficiency virus 1, 3B, MT4. The essentials: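 Selected strains came from serial passage of HIV-1(IIIB) in MT-4 cells, started at MOI 0.01 with drug at 0.005 µM. Cultures were checked for CPE every 3 to 4 days. Supernatant from CPE-positive cultures went onto fresh cells at equal or higher drug concentration; cultures without breakthrough were subcultured at the same concentration. Susceptibility was tested by the MT-4/MTT CPE assay.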

In general, EC50 refers to the concentration needed to bring the measured effect to its halfway point. Turning to `Cc1nnc(C(=O)NC(C)(C)c2nc(C(=O)NCc3ccc(F)cc3)c(O)c(=O)n2C)o1`, the EC50 in [1] was 5 nM; in [2], 6 nM; in test [3], 10 nM; in test [4] it was 15 nM; in [5], 9 nM; in test [6], 7 nM. For the same molecule, the EC50 in test [7] is 68 nM; in [8], 25 nM.
Usually IC50 stands for the midpoint of a concentration-inhibition curve. Take `O=C(NCc1ccc(F)cc1)c1nc(N2CCCCS2(=O)=O)c2cccnc2c1O`: the EC50 was determined as 4 nM in [1]; 4 nM in test [2]; 550 nM in [9]; 18 nM in test [3]; 73 nM in test [4]; 170 nM in test [10]. The half-maximal effective concentration (EC50) in test [5] turned out to be 7 nM; in [6], 4 nM; in test [11], 110 nM; in test [12], 5 nM; in test [7], 190 nM; in test [8], 64 nM. For the same molecule, the IC50 in test [13] is 1100 nM.
`Cc1ccnc2c1NC(=O)c1cccnc1N2C1CC1` [NEVIRAPINE]: the EC50 in test [2] was determined as 170 nM; in test [9], 310 nM; in test [10], 350 nM; in [11] it was 380 nM; in test [12] it was 460 nM; in test [7] it was 150 nM. Besides, in test [8], the EC50 turned out to be 150 nM.
With `CC(C)c1nc(CN(C)C(=O)N[C@H](C(=O)N[C@@H](Cc2ccccc2)C[C@H](O)[C@H](Cc2ccccc2)NC(=O)OCc2cncs2)C(C)C)cs1` [RITONAVIR], the EC50 in test [1] was 130 nM; in [2] it was 43 nM; in test [9], 60 nM; in test [3] it was 39 nM; in [4], 58 nM; in test [10] it was 69 nM. Moreover, the EC50 in test [5] was determined as 90 nM; in test [6], 60 nM; in [11] it was 69 nM; in test [12], 55 nM; in test [7] it was 41 nM; in [8], 42 nM.
Turning to `c1cc(CN2CCCNCCNCCCNCC2)ccc1CN1CCCNCCNCCCNCC1` [PLERIXAFOR], the EC50 in test [2] was 14 nM; in test [9] it was 56 nM; in [3], 8 nM; in test [10], 28 nM; in test [11] it was 49 nM; in test [12], 34 nM. In addition, the EC50 in test [7] and in [8] was 8 nM in each case.
Take `COc1cc2c(cc1Cc1cccc(Cl)c1F)c(=O)c(C(=O)O)cn2[C@H](CO)C(C)C`: the EC50 in test [1] is 0.7 nM; in test [2], 0.7 nM; in [9] it was 77 nM; in [3], 15 nM; in [4] it was 12 nM; in test [10] it was 50 nM. The concentration giving a half-maximal response (EC50) in test [5] amounted to 0.9 nM; in test [6] it was 0.6 nM; in [11], 33 nM; in test [12], 1 nM; in test [7], 59 nM; in test [8] it was 18 nM.
For the molecule `COc1cccc2c1c(C(=O)/C=C(\O)C(=O)O)cn2Cc1ccc(F)cc1`, the EC50 in test [1] is 560 nM; in test [2], 440 nM; in [9], 3610 nM; in [3], 520 nM; in test [4] it was 660 nM; in [10] it was 1860 nM. Also, the EC50 in test [5] was found to be 490 nM; in [6] it was 320 nM; in [11], 1890 nM; in test [12] it was 390 nM; in test [7] it was 2610 nM; in test [8], 1080 nM.
With `Cc1cn([C@H]2C[C@H](N=[N+]=[N-])[C@@H](CO)O2)c(=O)[nH]c1=O` [ZIDOVUDINE], the EC50 in test [1] worked out at 7 nM; in test [2], 18 nM; in test [9], 7 nM; in [3], 22 nM; in [4] it was 7 nM; in [10], 4 nM. For the same molecule, the EC50 in [5] amounted to 6 nM; in test [6] it was 5 nM; in test [11] it was 18 nM; in test [12], 18 nM; in test [7], 22 nM; in test [8], 22 nM.

The values are drawn from ChEMBL document CHEMBL1255362, “Mutations in human immunodeficiency virus type 1 integrase confer resistance to the naphthyridine L-870,810 and cross-resistance to the clinical trial drug GS-9137” (Antimicrob Agents Chemother, 2008).
